The source made the active and inactive calls. No cut-off for these calls is given here.
How the values were obtained:
[1] = species on record: Homo sapiens; test: Inhibition of C-terminal 6His-tagged human GYS1 delta634S8,11N mutant at 100 uM using UDPG as substrate in presence of 0.4 mM G-6-P by 14C-glucose incorporation assay relative to control
[2] = Inhibition of recombinant His-tagged yeast GYS2P expressed in Escherichia coli BL21(DE3) cells using UDPG as substrate in presence of 0.04 mM G-6-P by 14C-glucose incorporation assay; design: species or system Saccharomyces cerevisiae
Procedure, shortened: (§1)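 His-tagged yeast Gsy2p, expressed in E. coli BL21(DE3) and purified by Ni-NTA then Q-sepharose. Radiochemical incorporation of glucose into glycogen with 0.3 mM UDPG, with or without 0.04 mM G6P. Controls contained 2% (v/v) DMSO. IC50 was fitted by four-parameter logistic. Values are mean ± SEM of at least three independent experiments in duplicate.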

[3] = Inhibition of recombinant His-tagged yeast GYS2P expressed in Escherichia coli BL21(DE3) cells using UDPG as substrate in absence of G-6-P by 14C-glucose incorporation assay; design: species or system Saccharomyces cerevisiae; procedure, shortened: as §1
[4] = Inhibition of C-terminal 6His-tagged human GYS1 delta634S8,11N mutant using UDPG as substrate in presence of 0.4 mM G-6-P by 14C-glucose incorporation assay
Procedure, shortened: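 Truncated hGYS1 (residues 635–737 deleted, Ser8/Ser11→Asn, C-terminal 6×His, Ni-NTA purified; activation state ~0.2). Radiolabelled glucose incorporation into glycogen with 0.2 mM UDPG and 0.4 mM G6P. Controls contained 2% (v/v) DMSO. IC50 was fitted by four-parameter logistic. Values are mean ± SEM of at least three independent experiments in duplicate.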

[5] = biological target: T1, Glycogen [starch] synthase, muscle (Homo sapiens, UniProt P13807); test: Inhibition of C-terminal 6His-tagged wild type human GYS1 using UDPG as substrate in presence of 1 mM G-6-P by 14C-glucose incorporation assay
T1 sequence (P13807 whole entry): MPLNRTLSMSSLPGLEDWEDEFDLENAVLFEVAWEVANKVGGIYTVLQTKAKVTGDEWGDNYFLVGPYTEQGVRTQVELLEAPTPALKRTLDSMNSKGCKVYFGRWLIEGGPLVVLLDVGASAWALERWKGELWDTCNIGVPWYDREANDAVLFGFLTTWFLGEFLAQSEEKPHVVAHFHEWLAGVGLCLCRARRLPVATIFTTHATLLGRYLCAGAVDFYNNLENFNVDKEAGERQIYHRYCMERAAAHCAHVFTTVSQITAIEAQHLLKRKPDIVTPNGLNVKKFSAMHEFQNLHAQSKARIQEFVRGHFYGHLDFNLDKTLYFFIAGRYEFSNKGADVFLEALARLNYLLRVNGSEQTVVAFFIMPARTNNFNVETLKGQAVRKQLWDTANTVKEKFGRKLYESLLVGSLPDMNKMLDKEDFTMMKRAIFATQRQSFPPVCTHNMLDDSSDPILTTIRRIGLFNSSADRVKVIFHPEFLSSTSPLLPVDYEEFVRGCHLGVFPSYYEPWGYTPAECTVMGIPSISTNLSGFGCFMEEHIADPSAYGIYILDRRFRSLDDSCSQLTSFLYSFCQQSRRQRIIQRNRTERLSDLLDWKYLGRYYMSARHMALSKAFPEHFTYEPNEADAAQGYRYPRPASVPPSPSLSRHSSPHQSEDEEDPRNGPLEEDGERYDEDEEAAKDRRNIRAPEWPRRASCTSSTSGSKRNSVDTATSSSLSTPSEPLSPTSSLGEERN
Procedure, shortened: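 Full-length wild-type hGYS1 with C-terminal 6×His tag in place of the intein-chitin binding domain, Ni-NTA purified. Glucose transfer from UDP-[14C]glucose into glycogen with 0.2 mM UDPG and 1 mM G6P. Controls contained 2% (v/v) DMSO. IC50 was fitted by four-parameter logistic. Values are mean ± SEM of at least three independent experiments in duplicate.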

[6] = Competitive inhibition of recombinant His-tagged yeast GYS2P expressed in Escherichia coli BL21(DE3) cells using UDPG as substrate in presence of G-6-P by 14C-glucose incorporation based Michaelis-Menton plot analysis; design: species or system Saccharomyces cerevisiae
Procedure, shortened: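 Ni-NTA then Q-Sepharose purified enzyme (5 μg/ml) assayed by radiolabelled glucose transfer from UDPG into glycogen. UDPG varied 0.2–8 mM with 7.2 mM G6P, covaried against fixed inhibitor levels, 2% (v/v) DMSO throughout. Data fitted to competitive, non-competitive and uncompetitive models, chosen by goodness-of-fit and residuals. Ki given as mean ± SEM of three independent experiments in duplicate.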

[7] = Competitive inhibition of recombinant His-tagged yeast GYS2P expressed in Escherichia coli BL21(DE3) cells using UDPG as substrate in absence of G-6-P by 14C-glucose incorporation based Michaelis-Menton plot analysis; design: species or system Saccharomyces cerevisiae
Procedure, shortened: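 Yeast Gsy2p at 5 μg/ml in a 14C-glucose incorporation assay. UDPG was varied from 0.2 to 8 mM without G6P, and inhibitor was covaried up to 0.8 mM. Data were fitted to competitive, non-competitive and uncompetitive models, and the model was chosen by goodness of fit and residuals. Controls contained 2% (v/v) DMSO. Values are mean ± SEM of three independent experiments in duplicate.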

[8] = test system: Saccharomyces cerevisiae; test: Inhibition of recombinant His-tagged yeast GYS2P expressed in Escherichia coli BL21(DE3) cells assessed as enzyme activity at 300 uM using UDPG as substrate in presence of G-6-P by 14C-glucose incorporation assay relative to control; design: scale not given: the % may be the effect or the level left
[9] = species on record: Homo sapiens; test: Inhibition of C-terminal 6His-tagged human GYS1 delta634S8,11N mutant assessed as enzyme activity at 300 uM using UDPG as substrate in presence of 0.4 mM G-6-P by 14C-glucose incorporation assay relative to control; design: scale not given: the % may be the effect or the level left
[10] = biological target: T2, Glycogen [starch] synthase, muscle (Homo sapiens) (UniProt P13807); test: Inhibition of C-terminal 6His-tagged wild type human GYS1 assessed as enzyme activity at 300 uM using UDPG as substrate in presence of 1 mM G-6-P by 14C-glucose incorporation assay relative to control; design: scale not given: the % may be the effect or the level left
T2 sequence (whole entry): T1 sequence (P13807 whole entry)

[11] = biological target: T2, Glycogen [starch] synthase, muscle (Homo sapiens); test: Inhibition of glycogen synthase in human HEK293 cell lysates overexpressing mouse PTG at 100 uM using 0.2 mM UDPG as substrate in presence of 1 mM G-6-P by 14C-glucose incorporation assay; format: subcellular; details: Lysate
Procedure, shortened: (§2)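 Lysates came from HEK293 cells stably expressing PTG (5.5 mM glucose αMEM, 10% FBS, hygromycin) or from Rat-1 cells (25 mM glucose DMEM, 10% FBS), grown 3–4 days to confluency. Cells were lysed by freezing, scraping and sonication in Tris/EDTA/EGTA/NaF buffer with protease inhibitors and Triton. Assays used 0.15 mg/mL (HEK293-PTG) or 0.75 mg/mL (Rat-1) lysate in 50 mM Tris-HCl pH 7.8 with 6.7 mg/ml glycogen and 2% DMSO. Read-out was [14C]glucose incorporation relative to DMSO control, in triplicate.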

[12] = biological target: T3, Glycogen [starch] synthase, muscle (Rattus norvegicus) (UniProt A2RRU1); test: Inhibition of glycogen synthase in rat-1 fibroblast cell lysates at 100 uM using 0.2 mM UDPG as substrate in presence of 1 mM G-6-P by 14C-glucose incorporation assay; format: subcellular; details: Lysate; procedure, shortened: as §2
T3 sequence (whole entry): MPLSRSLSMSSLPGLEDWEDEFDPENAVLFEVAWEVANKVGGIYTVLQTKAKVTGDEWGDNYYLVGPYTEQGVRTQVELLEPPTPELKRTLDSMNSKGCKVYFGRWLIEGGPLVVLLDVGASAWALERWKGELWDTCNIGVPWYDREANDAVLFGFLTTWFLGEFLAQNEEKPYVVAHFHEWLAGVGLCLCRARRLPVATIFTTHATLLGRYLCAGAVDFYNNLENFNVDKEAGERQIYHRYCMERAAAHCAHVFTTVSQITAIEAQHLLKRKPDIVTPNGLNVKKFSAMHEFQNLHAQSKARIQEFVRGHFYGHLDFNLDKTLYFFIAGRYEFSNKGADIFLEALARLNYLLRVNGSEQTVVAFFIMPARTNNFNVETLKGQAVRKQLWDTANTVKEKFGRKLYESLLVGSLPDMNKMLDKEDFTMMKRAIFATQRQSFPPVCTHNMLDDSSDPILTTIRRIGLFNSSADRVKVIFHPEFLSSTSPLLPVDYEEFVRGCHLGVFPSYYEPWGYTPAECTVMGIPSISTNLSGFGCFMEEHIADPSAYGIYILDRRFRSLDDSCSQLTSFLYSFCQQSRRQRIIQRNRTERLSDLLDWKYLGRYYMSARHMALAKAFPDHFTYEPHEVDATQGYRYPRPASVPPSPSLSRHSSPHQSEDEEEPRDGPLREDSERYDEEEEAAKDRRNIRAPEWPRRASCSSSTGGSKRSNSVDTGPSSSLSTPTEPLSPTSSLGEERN

[13] = test system: Saccharomyces cerevisiae; test: Inhibition of recombinant His-tagged yeast GYS2P expressed in Escherichia coli BL21(DE3) cells assessed as enzyme activity at 20 uM using UDPG as substrate in presence of G-6-P by 14C-glucose incorporation assay relative to control; design: scale not given: the % may be the effect or the level left
[14] = species on record: Homo sapiens; test: Inhibition of C-terminal 6His-tagged human GYS1 delta634S8,11N mutant assessed as enzyme activity at 20 uM using UDPG as substrate in presence of 0.4 mM G-6-P by 14C-glucose incorporation assay relative to control; design: scale not given: the % may be the effect or the level left
[15] = biological target: T2, Glycogen [starch] synthase, muscle (Homo sapiens); test: Inhibition of C-terminal 6His-tagged wild type human GYS1 assessed as enzyme activity at 20 uM using UDPG as substrate in presence of 1 mM G-6-P by 14C-glucose incorporation assay relative to control; design: scale not given: the % may be the effect or the level left
[16] = biological target: T1, Glycogen [starch] synthase, muscle; test: Competitive inhibition of C-terminal 6His-tagged human GYS1 using UDPG as substrate in presence of G-6-P by 14C-glucose incorporation based Michaelis-Menton plot analysis
Procedure, shortened: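 Radiolabel transfer from UDP-[14C]glucose into glycogen. Inhibitor and UDPG concentrations were covaried. Data were fitted to competitive, non-competitive and uncompetitive models, and the model was chosen by goodness of fit and residuals. Controls contained 2% (v/v) DMSO. Values are mean ± SEM of three independent experiments, each in duplicate.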

[17] = Inhibition of recombinant yeast GYS2P Y513L mutant using UDPG as substrate in presence of 7.2 mM G-6-P by 14C-glucose incorporation assay; design: species or system Saccharomyces cerevisiae
Procedure, shortened: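 Yeast Gsy2p Y513L mutant, purified like the wild type. Assayed by 14C-glucose incorporation into glycogen with UDPG under saturating 7.2 mM G6P. IC50 curves used triplicate measurements, with three experiments performed.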

[18] = biological target: T2, Glycogen [starch] synthase, muscle (Homo sapiens); test: Inhibition of glycogen synthase in human HEK293 cell lysates overexpressing mouse PTG at 100 uM using 0.2 mM UDPG as substrate in presence of 1 mM G-6-P by 14C-glucose incorporation assay relative to control; format: subcellular; details: Lysate; procedure, shortened: as §2
[19] = biological target: T3, Glycogen [starch] synthase, muscle (Rattus norvegicus); test: Inhibition of glycogen synthase in rat-1 fibroblast cell lysates at 100 uM using 0.2 mM UDPG as substrate in presence of 1 mM G-6-P by 14C-glucose incorporation assay relative to control; format: subcellular; details: Lysate; procedure, shortened: as §2

| inhibition [1] [%] | IC50 [2] [µM] | IC50 [3] [µM] | IC50 [4] [µM] | IC50 [5] [µM] | Activity [9] [%] | Activity [10] [%] | inhibition [11] | inhibition [12] | Activity [14] [%] | Activity [15] [%] | Ki [16] [µM] | IC50 [17] [µM] | inhibition [18] [%] | inhibition [19] [%] | Compound | Ki [6] [µM] | Ki [7] [µM] | Activity [8] [%] | Activity [13] [%] |
| --- | --- | --- | --- | --- | --- | --- | --- | --- | --- | --- | --- | --- | --- | --- | --- | --- | --- | --- | --- |
| > 20 | 263 | 280 | 161 | 875 | 46.5 | 77.1 | inactive | inactive | – | – | – | – | – | – | COc1cc(-c2c(-c3ccccc3)ncn2CCC2CCCN2C)ccc1O (racemic) | 370 | 290 | 36.5 | – |
| – | 7.98 | – | – | 2.75 | – | – | – | – | -1.01 | -0.26 | 1.31 | 33.6 | 100 | 100 | Oc1ccc(-c2c(-c3ccc(O)c(O)c3O)n[nH]c2C(F)(F)F)cc1 | – | – | – | 0.97 |
